ChEMBL document CHEMBL4033800, “Further Developments of the Phenyl-Pyrrolyl Pentane Series of Nonsteroidal Vitamin D Receptor Modulators as Anticancer Agents” (J Med Chem, 2018)
Activity calls are given as the source filed them. The calls are words filed in the database; no cut-off is given here.

How the values were obtained:
MCF7 [1] = assay: Induction of cell cycle arrest in human MCF7 cells assessed as accumulation at G0/G1 phase at 1 uM after 24 hrs by propidium iodide-staining based flow cytometry (reference value: 56.03%); assay type: functional
MCF7 [2] = assay: Induction of cell cycle arrest in human MCF7 cells assessed as accumulation at G2/M phase at 1 uM after 24 hrs by propidium iodide-staining based flow cytometry (reference value: 12.41%); assay type: functional
MCF7 [3] = assay: Induction of cell cycle arrest in human MCF7 cells assessed as accumulation at S phase at 1 uM after 24 hrs by propidium iodide-staining based flow cytometry (reference value: 31.55%); assay type: functional
MCF7 [4] = assay: Induction of apoptosis in human MCF7 cells assessed as viable cells at 1 uM after 24 hrs by Annexin V-FITC/propidium iodide-staining based flow cytometry (reference value: 98.2%); assay type: functional; settings: MCF7, 24 h, read-out: Activity
MCF7 [5] = assay: Induction of apoptosis in human MCF7 cells assessed as early apoptotic cells at 1 uM after 24 hrs by Annexin V-FITC/propidium iodide-staining based flow cytometry (reference value: 1.74%); assay type: functional
MCF7 [6] = assay: Induction of apoptosis in human MCF7 cells assessed as late apoptotic cells at 1 uM after 24 hrs by Annexin V-FITC/propidium iodide-staining based flow cytometry (reference value: 0.062%); assay type: functional
MCF7 [7] = assay: Induction of apoptosis in human MCF7 cells assessed as necrotic cells at 1 uM after 24 hrs by Annexin V-FITC/propidium iodide-staining based flow cytometry (reference value: 0.031%); assay type: functional
MCF7 [8] = assay: Antiproliferative activity against human MCF7 cells after 48 hrs by MTT assay; assay type: functional, cell-based; settings: MCF7, 48 h
PC-3 = assay: Antiproliferative activity against human PC3 cells after 48 hrs by MTT assay; assay type: functional, cell-based; settings: PC-3, 48 h
Caco-2 = assay: Antiproliferative activity against human Caco2 cells after 48 hrs by MTT assay; assay type: functional, cell-based; settings: Caco-2, 48 h
HepG2 = assay: Antiproliferative activity against human HepG2 cells after 48 hrs by MTT assay; assay type: functional, cell-based; settings: HepG2, 48 h
L02 = assay: Antiproliferative activity against human L02 cells after 48 hrs by MTT assay; assay type: cell-based; settings: L02, 48 h
Vitamin D3 receptor = target: T1, Vitamin D3 receptor (Homo sapiens, UniProt P11473); assay: Displacement of fluormone VDR red from human full length VDR after 4 hrs by fluorescence polarization assay
T1 sequence (P11473 whole entry): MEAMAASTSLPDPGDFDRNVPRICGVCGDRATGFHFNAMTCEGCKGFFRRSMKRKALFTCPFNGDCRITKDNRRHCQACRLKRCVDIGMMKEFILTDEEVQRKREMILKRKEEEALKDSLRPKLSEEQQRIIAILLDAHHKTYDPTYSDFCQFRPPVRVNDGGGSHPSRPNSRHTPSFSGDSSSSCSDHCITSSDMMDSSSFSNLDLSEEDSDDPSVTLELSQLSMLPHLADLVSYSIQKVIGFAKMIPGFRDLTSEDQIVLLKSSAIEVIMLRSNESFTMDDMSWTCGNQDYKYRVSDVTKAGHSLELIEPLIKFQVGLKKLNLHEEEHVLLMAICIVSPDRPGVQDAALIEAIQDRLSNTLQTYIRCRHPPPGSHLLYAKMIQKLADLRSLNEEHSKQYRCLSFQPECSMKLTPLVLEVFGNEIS

Mus musculus [9] = assay: Hypercalcemic effect in ICR mouse at 0.5 to 5 mg/kg/day, ip administered for 7 days measured on day 8 post-dose by MTB-based assay relative to control; assay type: ADME, organism-based; settings: in vivo, 168 h
Summary of the method: (§1)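 Mice were dosed i.p. over a 7-day period and serum calcium was then measured. Each dose level was compared with a vehicle-treated control group (saline cited as the comparator). Data are mean ± SEM, n = 6 per group. Significance versus vehicle was reported at p < 0.05, 0.01 and 0.001.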

[10] = Drug uptake in human MCF7 cells at 1 uM after 10 mins by HPLC analysis; assay type: ADME, cell-based; settings: mcf7, 10 min
Summary of the method: (§2)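 MCF7 cells were given 1 µM compound in medium with 10% FBS for 10 or 30 min. Cells and medium were extracted separately with chloroform/methanol (3:1, v/v) and analysed by HPLC. Mean ± SEM, n = 3.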

[11] = Drug uptake in human MCF7 cells at 1 uM after 30 mins by HPLC analysis; assay type: ADME, cell-based; settings: mcf7, 0.5 h; summary of the method: as §2
Mus musculus [12] = assay: Hypercalcemic effect in ICR mouse at 30 mg/kg/day, ip administered for 7 days measured on day 8 post-dose by MTB-based assay relative to control; assay type: ADME, organism-based; settings: in vivo, 168 h; summary of the method: as §1
MCF7 [13] = assay: Antitumor activity against human MCF7 cells xenografted in BALB/c nude mouse assessed as tumor growth inhibition at 10 mg/kg, ip administered every other day; assay type: functional, organism-based
Summary of the method: (§3)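 MCF7 cells transplanted orthotopically into the breast of athymic nude mice. Dosing at 10 mg/kg i.p. in vehicle of polyoxyethylated castor oil/ethanol/saline 1:1:18, with vehicle and saline control groups. Body weight, tumor volume and serum calcium followed.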

Mus musculus [14] = assay: Toxicity in BALB/c nude mouse xenografted with human MCF7 cells assessed as change in body weight at 10 mg/kg, ip administered every other day relative to control; assay type: organism-based; settings: in vivo; summary of the method: as §3
Mus musculus [15] = assay: Toxicity in BALB/c nude mouse xenografted with human MCF7 cells assessed increase in serum calcium levels at 10 mg/kg, ip administered every other day relative to control; assay type: organism-based; settings: in vivo; summary of the method: as §3
MCF7 [16] = assay: Induction of apoptosis in human MCF7 cells xenografted in BALB/c nude mouse at 10 mg/kg, ip administered every other day by TUNEL assay; assay type: functional, organism-based
Summary of the method: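 Apoptosis in MCF7 orthotopic tumor sections from nude mice given 10 mg/kg i.p. was scored by TUNEL staining.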

SMILES	Activity (MCF7 [1]) [%]	Activity (MCF7 [2]) [%]	Activity (MCF7 [3]) [%]	viability at 1 µM (MCF7 [4]) [%]	Activity (MCF7 [5]) [%]	Activity (MCF7 [6]) [%]	Activity (MCF7 [7]) [%]	IC50 (MCF7 [8]) [µM]	IC50 (PC-3) [µM]	IC50 (Caco-2) [µM]	IC50 (HepG2) [µM]	IC50 (L02) [µM]	IC50 (Vitamin D3 receptor) [µM]	other results
Cc1cc(C2(c3ccc(OCC(=O)C(C)(C)C)c(C)c3)CCCCC2)ccc1OCC(=O)C(C)(C)C	59.74	11.41	28.85	88.9	8.2	2.53	0.33	–	–	–	–	–	–	–
CCn1c(C(=O)NCC#N)ccc1C(CC)(CC)c1ccc(OCCC(O)(CC)CC)c(C)c1	–	–	–	–	–	–	–	> 50	17.8	> 50	> 50	> 50	0.825	–
CCN(CC)CCNC(=O)c1ccc(C(CC)(CC)c2ccc(OCCC(O)(CC)CC)c(C)c2)n1CC	68.92	4.77	26.31	89.2	7.74	2.81	0.24	0.55	3.35	1.63	0.23	2.29	0.271	Activity (Mus musculus [9]): Non-Toxic; Drug uptake [10]: Active; Drug uptake [11]: Active; Activity (Mus musculus [12]): Toxic; TGI (MCF7 [13]): Active; Activity (Mus musculus [14]): Non-Toxic; Activity (Mus musculus [15]): Non-Toxic; Activity (MCF7 [16]): Active
CCOc1ccc(NC(=O)c2ccc(C(CC)(CC)c3ccc(OCCC(O)(CC)CC)c(C)c3)n2CC)cc1	–	–	–	–	–	–	–	> 50	> 50	> 50	> 50	> 50	4.54	–
